pIC50: −log10 of the molar value. Blank lines part the entries; values can stand above or below the molecule they belong to.
Assays:
[1] = molecular target: T1, Neuropeptide Y receptor type 5 (Homo sapiens, UniProt Q15761); experiment: Binding affinity to the human Neuropeptide Y receptor Y5 (NPY5)
T1 sequence (Q15761 whole entry): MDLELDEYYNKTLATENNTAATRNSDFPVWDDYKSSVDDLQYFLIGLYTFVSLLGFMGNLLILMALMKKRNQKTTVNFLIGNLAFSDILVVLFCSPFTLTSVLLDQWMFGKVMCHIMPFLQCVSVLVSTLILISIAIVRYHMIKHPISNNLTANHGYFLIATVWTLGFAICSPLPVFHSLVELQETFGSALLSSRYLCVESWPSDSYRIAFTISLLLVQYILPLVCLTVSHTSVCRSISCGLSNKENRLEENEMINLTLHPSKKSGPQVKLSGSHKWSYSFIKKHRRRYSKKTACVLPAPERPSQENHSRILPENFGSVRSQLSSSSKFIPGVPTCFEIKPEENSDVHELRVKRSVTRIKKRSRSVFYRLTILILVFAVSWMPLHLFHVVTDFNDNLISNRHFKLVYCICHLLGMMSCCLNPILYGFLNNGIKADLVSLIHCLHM
Method in brief: (§1)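 Membranes from Hi5 insect cells infected 48 h with baculovirus carrying rat or human NPY-5 receptor, prepared by sonication in hypotonic Tris/EDTA/sucrose buffer and harvested on a 41% sucrose cushion. 0.01 µCi [125I]PYY incubated with membranes and compound in HEPES buffer (CaCl2, MgCl2, 0.5% BSA, pH 7.4) for 2 h at room temperature. Filtered onto PEI-treated GF/C plates, then scintillation counted.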

[2] = molecular target: T2, Neuropeptide Y receptor type 5 (Rattus norvegicus, UniProt Q63634); experiment: Binding affinity against rat Neuropeptide Y receptor Y5; method in brief: as §1
T2 sequence (Q63634 whole entry): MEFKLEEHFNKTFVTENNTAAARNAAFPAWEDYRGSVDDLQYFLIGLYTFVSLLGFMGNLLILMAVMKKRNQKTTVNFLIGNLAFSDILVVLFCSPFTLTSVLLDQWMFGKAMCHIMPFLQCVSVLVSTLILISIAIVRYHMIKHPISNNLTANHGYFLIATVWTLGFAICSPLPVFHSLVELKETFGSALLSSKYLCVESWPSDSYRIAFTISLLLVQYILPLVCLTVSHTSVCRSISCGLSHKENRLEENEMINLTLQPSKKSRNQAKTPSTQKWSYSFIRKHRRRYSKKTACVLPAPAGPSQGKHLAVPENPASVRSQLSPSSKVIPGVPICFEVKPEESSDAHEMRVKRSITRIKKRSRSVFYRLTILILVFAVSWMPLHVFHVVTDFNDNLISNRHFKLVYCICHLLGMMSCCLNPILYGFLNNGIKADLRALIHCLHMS

[3] = Bioavailability in rat; type: ADME, organism-based; conditions: in vivo, read-out: Bioavailabiility
Method in brief: (§2)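 Rats received a DMA:PEG:H2O 1:1:1 solution, iv at 10 µmol/kg and po at 30 µmol/kg. Half-life, Vss, clearance, Cmax, Tmax and oral bioavailability were derived from plasma levels.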

[4] = Half life in rat was reported; type: ADME, organism-based; conditions: in vivo; method in brief: as §2
[5] = Compound was evaluated for functional antagonism of NPY activity in cellular Ca flux
[6] = molecular target: T1, Neuropeptide Y receptor type 5; experiment: In vitro human Neuropeptide Y receptor Y5 functional antagonism (reporter gene assay)
Salmonella typhimurium [7] = experiment: Ames activity in TA 98+S9, expressed as maximum fold increase in mutation frequency; NI means no increase; type: functional, organism-based; conditions: Salmonella enterica subsp. enterica serovar Typhimurium
Method in brief: (§3)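 Salmonella typhimurium TA98 plate incorporation assay with S9 mix. The S9 is the postmitochondrial fraction of livers from Aroclor 1254-treated Sprague–Dawley rats, supplemented with cofactors for NADPH generation. Tested across 6–2000 μg/plate. The value is the maximum increase in mutation frequency relative to background across that dose range.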

Salmonella typhimurium [8] = experiment: Ames activity in TA 98+S9, expressed as maximum fold increase in mutation frequency; type: functional, Salmonella enterica subsp. enterica serovar Typhimurium; method in brief: as §3
[9] = Maximum concentration of compound at a dose 30 umol/kg administered orally; type: ADME, organism-based; set-up: dose 30 umol/kg, route oral; conditions: in vivo, po
[10] = molecular target: T1, Neuropeptide Y receptor type 5; experiment: Compound was evaluated for functional antagonism of Neuropeptide Y receptor Y5 activity in cellular Ca flux
[11] = Percent inhibition of 5-HT2b and adenosine transport at 10 uM Y1, Y2, Y4 and 80 other receptors at > 10 uM; type: functional
Method in brief: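 Selectivity screen with compound tested at 10 µM for binding to 5HT2b receptor and for inhibition of adenosine transport. Y1, Y2, Y4 and 80 other receptors were also screened. Human Y1, Y2 and Y4 membranes came from SK-N-MC cells, KAN-TS cells and stable Y4-expressing CHO cells, using the [125I]PYY filtration binding format.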

[12] = Clearance level at a dose 10 umol/kg administered intravenously; type: ADME, organism-based; conditions: in vivo, iv
[13] = Volume of distribution of compound at a dose 10 umol/kg was administered intravenously; type: ADME, organism-based; conditions: in vivo, iv, read-out: Vss
[14] = Bioavailability of compound at a dose 30 umol/kg administered orally; type: ADME, organism-based; conditions: eutheria, in vivo, po, at 30 µmol/kg
[15] = Tmax of compound at a dose 30 umol/kg administered orally; type: ADME, organism-based; conditions: in vivo, po
[16] = molecular target: T1, Neuropeptide Y receptor type 5; experiment: The compound was evaluated in vitro for: human Neuropeptide Y receptor Y5 functional antagonism
[17] = Half-life of compound at a dose 30 umol/kg administered orally; type: ADME, organism-based; conditions: in vivo, po
[18] = Half-life of compound at a dose 10 umol/kg was administered intravenously; type: ADME, organism-based; conditions: in vivo, iv
Salmonella typhimurium [19] = experiment: Mutagenicity (Ames activity) for Salmonella Typhimurium TA98 in the presence of rat liver S9 mix, at 3.3 ug/plate conc.; type: functional, Salmonella enterica subsp. enterica serovar Typhimurium
Method in brief: (§4)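 Ames plate incorporation assay with S. typhimurium TA98 and TA100, run as described by Maron and Ames. Metabolic activation used S9 mix from livers of Aroclor 1254-treated Sprague–Dawley rats with an NADPH-generating cofactor system. Test substance given at 3.3–100 µg/plate. Read-out was revertant colonies per plate against a solvent control.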

Salmonella typhimurium [20] = experiment: Mutagenicity (Ames activity) for Salmonella Typhimurium TA98 in the presence of rat liver S9 mix, at 10 ug/plate conc.; type: functional, Salmonella enterica subsp. enterica serovar Typhimurium; method in brief: as §4
Salmonella typhimurium [21] = experiment: Mutagenicity (Ames activity) for Salmonella Typhimurium TA100 in the presence of rat liver S9 mix, at 100 ug/plate conc.; type: functional, Salmonella enterica subsp. enterica serovar Typhimurium; method in brief: as §4
Salmonella typhimurium [22] = experiment: Mutagenicity (Ames activity) for Salmonella Typhimurium TA98 in the presence of rat liver S9 mix, at 100 ug/plate conc.; type: functional, Salmonella enterica subsp. enterica serovar Typhimurium; method in brief: as §4
Salmonella typhimurium [23] = experiment: Mutagenicity (Ames activity) for Salmonella Typhimurium TA100 in the presence of rat liver S9 mix, at 10 ug/plate conc.; type: functional, Salmonella enterica subsp. enterica serovar Typhimurium; method in brief: as §4
Salmonella typhimurium [24] = experiment: Mutagenicity (Ames activity) for Salmonella Typhimurium TA100 in the presence of rat liver S9 mix, at 33 ug/plate conc.; type: functional, Salmonella enterica subsp. enterica serovar Typhimurium; method in brief: as §4
Salmonella typhimurium [25] = experiment: Mutagenicity (Ames activity) for Salmonella Typhimurium TA98 in the presence of rat liver S9 mix, at 33 ug/plate conc.; type: functional, Salmonella enterica subsp. enterica serovar Typhimurium; method in brief: as §4
Salmonella typhimurium [26] = experiment: Mutagenicity (Ames activity) for Salmonella Typhimurium TA100 in the presence of rat liver S9 mix, at 3.3 ug/plate conc.; type: functional, Salmonella enterica subsp. enterica serovar Typhimurium; method in brief: as §4

pIC50 [1]: 6.52
SMILES: O=C(CCc1ccncc1)Nc1ccc(C(=O)c2ccccc2)cc1

pIC50 [1]: 9.00
SMILES: CC(C)n1c2ccccc2c2cc(NC(=O)CCc3ccncc3)ccc21

pIC50 [1]: 8.70
SMILES: CC(C)n1c2ccccc2c2cc(NC(=O)N3CCOCC3)ccc21

pIC50 [1]: 7.40
SMILES: O=C(Nc1ccc2c(c1)c1ccccc1n2C1CCOC1)N1CCOCC1 (stereo unspecified)

pIC50 [1]: 8.52
SMILES: CC(C)n1c2ccc(F)cc2c2cc(NC(=O)N3CCOCC3)ccc21

pIC50 [2]: 8.15
bioavailability [3]: 1%
half-life [4]: 15 min
pIC50 [1]: 8.70
pIC50 [5]: 8.70
pIC50 [6]: 7.96
SMILES: CCn1c2ccccc2c2cc(NC(=O)CCc3ccncc3)ccc21

SMILES: CC(C)c1c(N)ccc2c1c1ccccc1n2C(C)C
NI (Salmonella typhimurium [7]): no increase

pIC50 [1]: 7.92
SMILES: CC(C)n1c2ccccc2c2c(F)c(NC(=O)N3CCOCC3)c(F)cc21

SMILES: CCOc1c(N)ccc2c1c1ccccc1n2C(C)C
NI (Salmonella typhimurium [7]): no increase

SMILES: CN(C)S(=O)(=O)n1c2ccccc2c2cc(N)ccc21
Max fold increase (Salmonella typhimurium [8]): 39

pIC50 [1]: 7.48
SMILES: Cn1c2ccccc2c2cc(NC(=O)CCc3ccncc3)ccc21

SMILES: Cc1cc2c(cc1N)c1ccccc1n2C(C)C
Mutation frequency (Salmonella typhimurium [8]): 3

SMILES: Cc1c(N)ccc2c1c1ccccc1n2C(C)C
NI (Salmonella typhimurium [7]): no increase

SMILES: Nc1ccc2c(c1)c1ccccc1n2C1CCOC1 (stereo unspecified)
Mutation frequency (Salmonella typhimurium [8]): 66

Cmax [9]: 35 µM
pIC50 [10]: 8.22
inhibition [11]: 70%
clearance [12]: 1.33 mL/min/kg
Vd [13]: 0.41 L/kg
bioavailability [14]: 76%
Tmax [15]: 1 h
pIC50 [1]: 8.52
pIC50 [16]: 7.43
half-life [17]: 384 min
half-life [18]: 222 min
SMILES: Cc1c(NC(=O)N2CCOCC2)ccc2c1c1ccccc1n2C(C)C

SMILES: CCn1c2ccccc2c2cc(N)ccc21
Revertant colonies per plate (Salmonella typhimurium [19]): 623
Revertant colonies per plate (Salmonella typhimurium [20]): 1416
Revertant colonies per plate (Salmonella typhimurium [21]): 483
Revertant colonies per plate (Salmonella typhimurium [22]): 897
Mutation frequency (Salmonella typhimurium [8]): 43
Revertant colonies per plate (Salmonella typhimurium [23]): 358
Revertant colonies per plate (Salmonella typhimurium [24]): 466
Revertant colonies per plate (Salmonella typhimurium [25]): 1227
Revertant colonies per plate (Salmonella typhimurium [26]): 192

pIC50 [1]: 7.11
SMILES: CC(C)(C)Cn1c2ccccc2c2cc(NC(=O)N3CCOCC3)ccc21

SMILES: CC(C)n1c2ccccc2c2cc(N)c(Cl)cc21
Mutation frequency (Salmonella typhimurium [8]): 43

pIC50 [1]: < 5.00
SMILES: CCn1c2ccccc2c2c(NC(=O)CCc3ccncc3)cccc21

pIC50 [1]: 5.65
SMILES: CCn1c2ccccc2c2cc(CC(=O)NCc3ccncc3)ccc21

SMILES: Cc1c(N)cc(C)c2c1c1ccccc1n2C(C)C
NI (Salmonella typhimurium [7]): no increase

pIC50 [1]: 6.15
SMILES: Cc1c(NC(=O)N2CCOCC2)cc(C)c2c1c1ccccc1n2C(C)C

pIC50 [1]: 6.11
SMILES: CC(C)c1c(NC(=O)N2CCOCC2)ccc2c1c1ccccc1n2C(C)C

Reference: ChEMBL document CHEMBL1135535, “Discovery and optimization of a series of carbazole ureas as NPY5 antagonists for the treatment of obesity” (J Med Chem, 2002)
